Tested on: MS2 coat protein
Assay: apparent Kd, MS2 coat protein; higher = weaker binding; RNA-MaP array
How it was run: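 Apparent Kd was taken as the median of binding curves fitted cluster by cluster. The designed RNAs were made by transcription of sequenced DNA templates on an Illumina sequencing chip and exposed to fluorescently labeled MS2 coat protein (1.5 nM to 3 μM) at room temperature, with or without input ligand, for 0.8–1.5 h at the lowest and 10–20 min at the highest concentrations. Any design measured on fewer than 10 clusters was left out.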

[1] = designed as: OFF switch for flavin mononucleotide, no ligand
[2] = ligand present: flavin mononucleotide, designed as: OFF switch for flavin mononucleotide
[3] = designed as: ON switch for flavin mononucleotide, no ligand
[4] = ligand present: flavin mononucleotide, designed as: ON switch for flavin mononucleotide
[5] = designed as: ON switch for tryptophan, no ligand
[6] = ligand present: tryptophan, designed as: ON switch for tryptophan
[7] = designed as: OFF switch for theophylline, no ligand
[8] = ligand present: theophylline, designed as: OFF switch for theophylline

| Sequence | apparent Kd [1] | apparent Kd [2] | other results |
| --- | --- | --- | --- |
| UAGUCAUCGGCAGGAUAUUCGCUAGUAGACUAUGAAGAAGGGCCACGUACCUCACAAACAUGAGGAUCACCCAUGUAUCUGGAC | 39.2 nM | 29 nM |  |
| UCCCGACAUGAGGAUCACCCAUGUGGACAGUACACAGGAUAUUAACUCAUUACAAUAGAAUAAGAAGGGUGGUACC |  |  | apparent Kd [3]: 69.1 nM; apparent Kd [4]: 47.1 nM |
| CCCGGUGACUAGAAGGCGCCACAUGAGGAUCACCCAUGUAUCAAAGACCGGUGAUUGCCGACGGGCGAGGAUAUAGGUGCGACG | 8.18 nM | 14.5 nM |  |
| GAUGAGCGCACGGGAAUAAACAUGAGGAUCACCCAUGUCGUUAGAAGGGUAUUCGCCGGGACCAUACAGGAUAUAACGCGUCAC |  |  | apparent Kd [3]: 25.7 nM; apparent Kd [4]: 21 nM |
| GAUAUACAUGAGGAUCACCCAUGUCCAAAUUAAGUUUUAGUAUAGGAUAUUGACCGCUAGGAUGUCAAGAAGGAUACCCGAGGU |  |  | apparent Kd [3]: 14.8 nM; apparent Kd [4]: 7.52 nM |
| UGAUUAUACUUUGAGGAUAUACUAGGACUCACAUGAGGAUCACCCAUGUGUGCGGCUAUACGAGCGUAGAAGGCAAAUACUCCGGC |  |  | apparent Kd [3]: 9.31 nM; apparent Kd [4]: 7.91 nM |
| GAUAGAUAUGUAAGGAUAUGUGACGCGCUUGAGAAACAGAAGGAACAUGAGGAUCACCCAUGUAGAUGUUGUGA | 11.2 nM | 9.94 nM |  |
| UCGCAUUCAGGAUAUACUUAAAGGUGAACUGAUCAUAGCAAACAUGAGGAUCACCCAUGUAGAAGGGAAAUAUC | 99.2 nM | 72.7 nM |  |
| CUAUACGUAACAUGAGGAUCACCCAUGUUCAGGUGACCAGGAAGAAGGGCUAGCAGAGUAGUUCAGCAGGAUAUUCGAUUAGAC | 38.6 nM | 28.9 nM |  |
| AGGACGUCAGGAUAUUCUAUGUGGCUCUAAUGGCCGACCAUGAAGAAGGGACAUGAGGAUCACCCAUGUGAGCU | 25.7 nM | 50.1 nM |  |
| UAAGAGUCGGCAGGAUAUGUCCCUUGAGCGCAGACAGAAGGGCCACUAUCUUUCACAUGAGGAUCACCCAUGUCCUCCCUGGAG | 49 nM | 61.6 nM |  |
| CGCAGACUGUUAGGAUAUGAUACUAACAUGAGGAUCACCCAUGUUUACUCAGUGGAUAAGCAGAGUCAGAAGGAACAUUACGCA |  |  | apparent Kd [3]: 12.2 nM; apparent Kd [4]: 9.29 nM |
| ACGAAUGUAGGAUAUACCAGUAGGAGAUGGGUAUCAGCACCACAUGAGGAUCACCCAUGUAGAAGGACACGUGA | 38.4 nM | 40.3 nM |  |
| UAGGACAUGAGGAUCACCCAUGUUGUACGGCGAGGACCGGUACGGCCGCCACUCGAGGCGUAAGUAGUAAAGAAUCUGAUUCAAU |  |  | apparent Kd [5]: 21.4 nM; apparent Kd [6]: 24.1 nM |
| GCAGGAAAGCAGAAGGACACCACAUGAGGAUCACCCAUGUCGGCGCUGACUUUGAUCUUGAGGAUGUAGGAUAUGCGUUUCGGA | 8.76 nM | 17.4 nM |  |
| GCUGCCGUCGGUGAAAACUCCCAUGCAGAUACCAGCGCAUUCCGCCGCCCUUGGCAGCUGCAUACAUGAGGAUCACCCAUGUGUU |  |  | apparent Kd [7]: 84.4 nM; apparent Kd [8]: 147 nM |
| UGAUACAUGAGGAUCACCCAUGUUGAUCCCGAGAAGUCCGUAAGAAGGACAGACACGAUGGAUCUGUAGGAUAUUACGACGGAC | 182 nM | 122 nM |  |
| UUACAACUAAUGGAUACCAGCCGCGUGCUAGUGGUAGCAUACAUGAGGAUCACCCAUGUCGGCCCUUGGCAGCCACGCCCAUGCU |  |  | apparent Kd [7]: 14.5 nM; apparent Kd [8]: 21.5 nM |
| GAAGAUCCGUAAGAUACCAGUGCAGAUCGGCACAUGAGGAUCACCCAUGUAAAGCAAGAACACCCUUGGCAGCUUUCGUAACAAC |  |  | apparent Kd (designed as: ON switch for theophylline, no ligand): 158 nM; apparent Kd (ligand present: theophylline, designed as: ON switch for theophylline): 10.3 nM |
| CAUAUCAAUUCAGGAUAUUCUGUUUAAUACAUGAGGAUCACCCAUGUCCUCCAAAGAUUAGCAAGGAAGAAGGGAAGUAAACAG | 82.2 nM | 69 nM |  |
| CGACUCCCAGAGAAGGCCGCAAACAUGAGGAUCACCCAUGUACUACCUGAGUCUCGGGCGGUACCGGAGGAUAUCUAGGCUCGC |  |  | apparent Kd [3]: 26.6 nM; apparent Kd [4]: 10.9 nM |

| Sequence | apparent Kd [1] | apparent Kd [2] | other results |
| --- | --- | --- | --- |
| GUGACUAAAUGCAAGGAUAUCCGCGGCGGUACAUGAGGAUCACCCAUGUCAAGAGUCCACUGGCAGGAGAAGGUGCCCUGCGUCAU |  |  | apparent Kd [3]: 7.57 nM; apparent Kd [4]: 6.07 nM |
| GAACACCAGAAGAAGGGAGACAUGAGGAUCACCCAUGUUUAAAUACGAAAUAAGGUAAAAGCAACACAGGAUAUUCGGCUCUAC |  |  | apparent Kd [3]: 22.6 nM; apparent Kd [4]: 18 nM |
| AGGGCACAUGAGGAUCACCCAUGUAAGGAUAUGGACUUUUUUGCUGUAGUAAUCAUCUCCAGAAGGUACGUCUU | 24.4 nM | 19.6 nM |  |
| CUCUUAGGACAGGAUAUGGAACGCAUGUGUGCUCCAGAAGGGUCUACAUGAGGAUCACCCAUGUUCGGGACGGU | 530 nM | 469 nM |  |
| AACGUCAACGUAAGGAUAUGCAGUAAGAGCGACAGGCAGAAGGUACAUGAGGAUCACCCAUGUUAACAGAACGG | 8.79 nM | 9.6 nM |  |
| ACAAACUCAGGAUAUAACGGUGGACACAUGAGGAUCACCCAUGUAAUCCGUGUGACUUAUUUAGAAGGGAGGCGAU | 8.35 nM | 8.34 nM |  |
| GUUCAACGGUGAGGAUAUUGCAGUACGUACGCACAAGAAGGCACUCCAUAGCACAGGGUGCACAUGAGGAUCACCCAUGUGGUC | 494 nM | 224 nM |  |
| AGUCACUUCUAGAAGGCGCGGACUUACUAGCGGCGAGGAUAUAGUAGGAACAUGAGGAUCACCCAUGUCUAUUGGGUACGGCCC | 14.2 nM | 14.9 nM |  |
| GGGCACAUGAGGAUCACCCAUGUCCAACGGCGAGGACCGGUACGGCCGCCACUCGGUAUAAGCUUCGAAAAGGAGGAUCCUGCAG |  |  | apparent Kd [5]: 38.4 nM; apparent Kd [6]: 30.9 nM |
| UGUGACCGCCAUUCUCGCGACAUGAGGAUCACCCAUGUUUCCAGAAGGCUCCAGGCUUGUGCUCGAGAGGAUAUGGGAAGAUUC | 28.4 nM | 26.5 nM |  |
| AAGCCACAUGAGGAUCACCCAUGUAAGGGUACCUGAGGAUAUCCGGCGGGACAGAAAGGAGGAGAAGGCAGAUCCA |  |  | apparent Kd [3]: 50.2 nM; apparent Kd [4]: 33 nM |
| UUAAUUCAGUGCCACAUGAGGAUCACCCAUGUCCAUACUCAAAAGGAUAUAUGCGGUUUCUAAGUAUAGAAGGUUUGUACACGA |  |  | apparent Kd [3]: 130 nM; apparent Kd [4]: 89 nM |
| UUCACAGUGCAAGGAUAUGACAGUUUACAUGAGGAUCACCCAUGUUGGUCCUAUUCAGAAUGAGAUCAGAAGGUGCUAAUAUGU | 18.6 nM | 36.1 nM |  |
| CCAUUGUCAGGAUAUUGUGGUUUAGCGUCGAAAGGGCUUAGCAAGAAGGGACAUGAGGAUCACCCAUGUGUAGU | 33.8 nM | 146 nM |  |
| AGAACCCAAGAGGAUACCAGAACGACAAUCAAAUCUUUUUACAUGAGGAUCACCCAUGUUUUCCCUUGGCAGCCUCAUGCACGAC |  |  | apparent Kd [7]: 72.1 nM; apparent Kd [8]: 60.8 nM |
| AACAAACAUGAGGAUCACCCAUGUGAGGAUAUCAAGUCCAUACCCUAAGAGGGAGUUUUGAGAAGGCACGUGUA | 11.2 nM | 15.1 nM |  |
| UCCCGAAAGAAGAAGGGUACACCGAGCUGGUAACACAGCAAAACAUGAGGAUCACCCAUGUCUGAACAGGAUAUUCCGCGAGUA |  |  | apparent Kd [3]: 31.9 nM; apparent Kd [4]: 25.5 nM |
| CACAUGAGGAUCACCCAUGUCGCGGUGUGACCGAUACUCGAAUAGGAUAUGCUUGACACUUCGUGGCAGAAGGAUUGAGGUUCG | 76.6 nM | 54.9 nM |  |
| ACAGCAAACGUAGGAUAUGGGAGAACAUGAGGAUCACCCAUGUGGAAGUACGAGUUCGCUACAUACCAGAAGGACGAAAUCUAC |  |  | apparent Kd [3]: 156 nM; apparent Kd [4]: 35.8 nM |
| CUAAUGGUUGCAGGAUAUCGAAAACCGCACAUGAGGAUCACCCAUGUCGCUAAGCGUGACAUAGUCGAGAAGGGCAUGACAACU | 37.3 nM | 14.8 nM |  |

— the EternaBench riboswitch data
